Tm and folding enthalpy data for 37 sequences are collected here from the array DNA melting data of Ke et al. (doi:10.1101/2024.01.08.574731).

Data set [1] in a line: melting temperature; fluorescence melt of hairpins on a sequencing array, two-state fit, raised by 9.35 °C to match UV melts. To be noted: sodium 0.088 M. The essentials: (§1)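 Two-state fits, bootstrapped, provided melting temperature and folding enthalpy from Cy3 fluorescence normalised to pre-quench Cy3 and to control constructs. Library hairpins with annealed Cy3 and quencher oligos were imaged on a sequenced MiSeq flow cell in 50 mM Na-HEPES pH 8.0, 25 mM NaCl, at 2.5 °C intervals up to 60 °C. Four replicates were combined with inverse-variance weighting. A 9.35 °C upward shift was applied to fitted temperatures to match UV melts.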

Data set [2] can be described thus: folding enthalpy; higher = less favourable; fluorescence melt of hairpins on a sequencing array, two-state fit. To be noted: sodium 0.088 M. The gist of the method:
as §1

For GAGAGAGGAAACTCCCTC (((.(((....))).))), the Tm in data set [1] was determined as 28.6 °C. The folding enthalpy in data set [2] is -22.1 kcal/mol.
In the same order, the values of GAGAGCCGAAAGGCGCTC (((.(((....))).))) are 67.8 °C and -22.9 kcal/mol.
Turning to GAGAGCGAAAGCTAGCTC ((((((....)))..))), the Tm in data set [1] was 36.6 °C. In data set [2], the folding enthalpy was -13.8 kcal/mol.
In the same order, the values of GAGAGCGAAAGCTATCTC ((((((....)))..))) are 51.2 °C and -22.4 kcal/mol.
As for GAGAGCGAAAGCTGTCTC ((((((....)))..))), the Tm in data set [1] is 51.1 °C. Besides, the folding enthalpy in data set [2] was -20.3 kcal/mol.
Taken in the same sequence, the figures for GAGAGCGAAAGCTTTCTC ((((((....)))..))) were 46.6 °C and -21.4 kcal/mol.
In the same order, the values of GAGAGGAAACTCTC (((((....))))) are 44.6 °C and -23.4 kcal/mol.
Taken in the same sequence, the figures for GAGAGGGGAAACCCTTTC ((.((((....)))).)) were 36.4 °C and -16.8 kcal/mol.
With GAGAGTGGAAACACTTTC ((.((((....)))).)), the Tm in data set [1] came out at 37.6 °C. Besides, in data set [2], the folding enthalpy was -19.4 kcal/mol.
Taken in the same sequence, the figures for GAGATAGGAAACCATCTC (((((.(....).))))) were 34.1 °C and -23.5 kcal/mol.
Taken in the same sequence, the figures for GAGATCCGAAAGGAACTC (((.(((....))).))) were 50.2 °C and -32.2 kcal/mol.
In the same order, the values of GAGATCGGAAACGATTTC ((.((((....)))).)) are 42.3 °C and -26.8 kcal/mol.
As for GAGATCGGAAACGGTCTC ((((.((....)).)))), in data set [1], the Tm is 51.3 °C. Further, the folding enthalpy in data set [2] is -44.5 kcal/mol.
In the same order, the values of GAGATGGGAAACCATCCC (.(((((....))))).) are 38.7 °C and -13.1 kcal/mol.
Turning to GAGATTGGAAACAATCCC (.(((((....))))).), the Tm in data set [1] was found to be 34 °C. Besides, the folding enthalpy in data set [2] is -19.6 kcal/mol.
In the same order, the values of GAGATTGGAAACAATCTC (((((((....))))))) are 56.4 °C and -42.2 kcal/mol.
In the same order, the values of GAGCAAGGAAACCTGCTC (((((.(....).))))) are 48.5 °C and -27.6 kcal/mol.
Regarding GAGCACGAAAGTGAACTC ((((((....)))..))), the Tm in data set [1] worked out at 42.9 °C. Further, in data set [2], the folding enthalpy is -20.2 kcal/mol.
Take GAGCACGAAAGTGATCTC ((((((....)))..))): the Tm in data set [1] was 57.1 °C. For the same sequence, the folding enthalpy in data set [2] is -23.7 kcal/mol.
In the same order, the values of GAGCACGGAAACGTGCCC (.(((((....))))).) are 53.6 °C and -6.99 kcal/mol.
As to GAGCAGGGAAACCTGCCC (.(((((....))))).), the Tm in data set [1] came to 42.1 °C. For the same sequence, the folding enthalpy in data set [2] is -12.8 kcal/mol.
In the same order, the values of GAGCATGGAAACATACTC (((.(((....))).))) are 35.6 °C and -26.1 kcal/mol.
In the same order, the values of GAGCCACGAAAGTGCCTC (((.(((....))).))) are 42.1 °C and -16.9 kcal/mol.
With GAGCCAGGAAACTAGCTC ((((.((....)).)))), in data set [1], the Tm is 37.4 °C. The folding enthalpy in data set [2] is -26.2 kcal/mol.
Taken in the same sequence, the figures for GAGCCCACGAAAGTGCTC (((..(((....)))))) were 35.8 °C and -16 kcal/mol.
Taken in the same sequence, the figures for GAGCCCCGAAAGGGTCTC (((.(((....))).))) were 57.1 °C and -32.9 kcal/mol.
Consider GAGCCCGAAAGGGATCTC ((((((....)))..))), for which the Tm in data set [1] came out at 69 °C. Besides, the folding enthalpy in data set [2] is -24.6 kcal/mol.
As to GAGCCCGAAAGGGCACTC ((((((....)))..))), in data set [1], the Tm turned out to be 62.2 °C. Besides, the folding enthalpy in data set [2] was -11 kcal/mol.
For the sequence GAGCCCGAAAGGGTACTC ((((((....)))..))), the Tm in data set [1] stood at 43.1 °C. Further, in data set [2], the folding enthalpy was -13.1 kcal/mol.
Taken in the same sequence, the figures for GAGCCCGAAAGGGTCCTC ((((((....)))..))) were 42.5 °C and -13.2 kcal/mol.
In the same order, the values of GAGCCCGAAAGGGTCTC ((((((....))).))) are 59 °C and -23.8 kcal/mol.
In the same order, the values of GAGCCCGGAAACGAGCTC ((((.((....)).)))) are 50.2 °C and -35.8 kcal/mol.
For GAGCCGGGAAACTGGCTC (((((.(....).))))), in data set [1], the Tm was determined as 63.3 °C. Besides, in data set [2], the folding enthalpy was -36.2 kcal/mol.
Taken in the same sequence, the figures for GAGCCTCCGAAAGGACTC (((..(((....)))))) were 31.9 °C and -11.8 kcal/mol.
For the sequence GAGCGAGGAAACTCGCCC (.(((((....))))).), the Tm in data set [1] was 53.6 °C. Further, the folding enthalpy in data set [2] is -7.21 kcal/mol.
As to GAGCGAGGAAACTCGTTC ((.((((....)))).)), the Tm in data set [1] is 48.8 °C. The folding enthalpy in data set [2] is -27 kcal/mol.
Taken in the same sequence, the figures for GAGCGAGGAAACTTGCTC ((((.((....)).)))) were 52.2 °C and -25.1 kcal/mol.
